A short description of assay [1]: Selectivity ratio EC50 for Gal4-fussed PPARdelta to EC50 for Gal4-fussed PPARalpha.
The target of assay [2] is T1, Peroxisome proliferator-activated receptor gamma (Homo sapiens, UniProt P37231).
T1 sequence (P37231 whole entry): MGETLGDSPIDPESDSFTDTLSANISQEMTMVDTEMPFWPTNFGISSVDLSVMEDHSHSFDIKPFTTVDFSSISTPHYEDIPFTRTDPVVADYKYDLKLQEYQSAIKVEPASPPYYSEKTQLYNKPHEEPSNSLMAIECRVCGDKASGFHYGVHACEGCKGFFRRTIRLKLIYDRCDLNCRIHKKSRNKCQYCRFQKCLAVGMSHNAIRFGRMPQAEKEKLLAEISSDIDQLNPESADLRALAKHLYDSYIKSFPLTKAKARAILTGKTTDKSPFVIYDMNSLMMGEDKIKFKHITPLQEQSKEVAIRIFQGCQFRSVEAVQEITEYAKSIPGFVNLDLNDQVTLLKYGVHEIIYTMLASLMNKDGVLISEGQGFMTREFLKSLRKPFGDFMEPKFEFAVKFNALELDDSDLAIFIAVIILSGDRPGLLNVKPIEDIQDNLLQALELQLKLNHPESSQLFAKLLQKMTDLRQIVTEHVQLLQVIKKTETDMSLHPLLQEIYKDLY
As to the kind of experiment: Agonist activity at Gal4-fussed PPARgamma expressed in human HEK293 cells by reporter gene assay. Type of assay: functional, cell-based.

Assay [3] concerns Rattus norvegicus. Description: Protection against nonalcoholic steatohepatitis progression in 4 weeks choline deficient high-fat diet fed methemoglobinemic Wistar rat assessed as effect on features of fatty liver at 1 mg/kg/day, ip administered for 6 weeks by hematoxylin and eosin staining in presence of 40 mg/kg/day, ip of sodium nitrite. The class given is functional, organism-based. An outline of the steps: (§1)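 Rats fed CDHF diet from 6 weeks of age for 4 weeks, then kept on CDHF over a 6-week period with daily ip NaNO2 40 mg/kg to cause methemoglobinemia; treated group also got compound 1 mg/kg/day. Controls were normal chow, CDHF alone and NASH. Housed singly, 12-h light-dark cycle, food and water ad libitum. Endpoints taken at study end.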

The test system of assay [4] is Rattus norvegicus. Description: Protection against nonalcoholic steatohepatitis progression in 4 weeks choline deficient high-fat diet fed methemoglobinemic Wistar rat assessed as increase of liver function at 1 mg/kg/day, ip administered for 6 weeks in presence of 40 mg/kg/day, ip of sodium nitrite. Type of assay: functional, organism-based. An outline of the steps: as §1

The test system of assay [5] is Rattus norvegicus. As to the kind of experiment: Protection against nonalcoholic steatohepatitis progression in 4 weeks choline deficient high-fat diet fed methemoglobinemic Wistar rat assessed as prevention of liver atrophy formation at 1 mg/kg/day, ip administered for 6 weeks by hematoxylin and eosin staining in presence of 40 mg/kg/day, ip of sodium nitrite. Type of assay: functional, organism-based. The method in brief:
as §1

Assay [6] deals with Rattus norvegicus. As to the kind of experiment: Protection against nonalcoholic steatohepatitis progression in 4 weeks choline deficient high-fat diet fed methemoglobinemic Wistar rat assessed as prevention of liver necrosis at 1 mg/kg/day, ip administered for 6 weeks by Masson Trichrome staining in presence of 40 mg/kg/day, ip of sodium nitrite. Type of assay: functional, organism-based. An outline of the steps: as §1

Assay [7] deals with Rattus norvegicus. Description: Protection against nonalcoholic steatohepatitis progression in 4 weeks choline deficient high-fat diet fed methemoglobinemic Wistar rat assessed as increase of alkaline phosphatase level at 1 mg/kg/day, ip administered for 6 weeks in presence of 40 mg/kg/day, ip of sodium nitrite. Type of assay: functional, organism-based. An outline of the steps: as §1

In assay [8] the test system is Rattus norvegicus. Description: Protection against nonalcoholic steatohepatitis progression in 4 weeks choline deficient high-fat diet fed methemoglobinemic Wistar rat assessed as increase of alanine transaminase level at 1 mg/kg/day, ip administered for 6 weeks in presence of 40 mg/kg/day, ip of sodium nitrite. Type of assay: functional, organism-based. The method in brief:
as §1

The subject of assay [9] is Rattus norvegicus. Description: Protection against nonalcoholic steatohepatitis progression in 4 weeks choline deficient high-fat diet fed methemoglobinemic Wistar rat assessed as prevention of nodule formation in liver at 1 mg/kg/day, ip administered for 6 weeks by hematoxylin and eosin staining in presence of 40 mg/kg/day, ip of sodium nitrite. The class given is functional, organism-based. An outline of the steps: as §1

Assay [10] deals with Rattus norvegicus. As to the kind of experiment: Protection against nonalcoholic steatohepatitis progression in 4 weeks choline deficient high-fat diet fed methemoglobinemic Wistar rat assessed as increase of aspartate amino transferase level at 1 mg/kg/day, ip administered for 6 weeks in presence of 40 mg/kg/day, ip of sodium nitrite. The class given is functional, organism-based. An outline of the steps: as §1

Assay [11] deals with T2, Peroxisome proliferator-activated receptor delta (Homo sapiens, UniProt Q03181).
T2 sequence (Q03181 whole entry): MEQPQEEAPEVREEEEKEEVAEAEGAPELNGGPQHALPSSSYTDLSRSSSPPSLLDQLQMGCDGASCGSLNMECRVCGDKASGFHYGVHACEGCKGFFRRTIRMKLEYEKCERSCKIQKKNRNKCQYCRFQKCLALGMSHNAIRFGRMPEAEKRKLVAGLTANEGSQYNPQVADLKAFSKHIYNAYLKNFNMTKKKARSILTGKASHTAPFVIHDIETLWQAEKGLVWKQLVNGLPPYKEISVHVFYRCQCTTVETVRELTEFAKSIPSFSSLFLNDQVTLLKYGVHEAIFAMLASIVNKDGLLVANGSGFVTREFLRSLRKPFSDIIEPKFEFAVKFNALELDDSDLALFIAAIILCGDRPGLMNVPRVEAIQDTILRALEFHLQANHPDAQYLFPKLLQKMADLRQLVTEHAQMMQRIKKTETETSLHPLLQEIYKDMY
Description: Agonist activity at Gal4-fussed PPARdelta expressed in human HEK293 cells by reporter gene assay. The class given is functional, cell-based.

Assay [12] has as its target T3, Peroxisome proliferator-activated receptor alpha (Homo sapiens, UniProt Q07869).
T3 sequence (Q07869 whole entry): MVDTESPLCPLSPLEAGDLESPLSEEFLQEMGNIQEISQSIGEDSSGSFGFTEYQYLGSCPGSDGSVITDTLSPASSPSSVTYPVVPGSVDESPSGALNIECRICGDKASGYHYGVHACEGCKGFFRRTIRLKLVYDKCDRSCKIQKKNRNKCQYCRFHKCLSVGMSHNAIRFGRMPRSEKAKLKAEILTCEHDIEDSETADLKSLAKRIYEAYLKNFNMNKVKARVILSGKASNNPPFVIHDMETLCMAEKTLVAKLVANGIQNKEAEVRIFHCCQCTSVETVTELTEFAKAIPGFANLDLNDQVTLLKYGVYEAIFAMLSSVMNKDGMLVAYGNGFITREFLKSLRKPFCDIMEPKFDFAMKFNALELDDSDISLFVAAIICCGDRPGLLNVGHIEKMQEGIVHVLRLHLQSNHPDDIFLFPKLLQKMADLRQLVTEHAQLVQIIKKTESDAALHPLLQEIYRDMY
Description: Agonist activity at Gal4-fussed PPARalpha expressed in human HEK293 cells by reporter gene assay. Type of assay: functional, cell-based. The method in brief: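 Transient transfection of HEK-293 cells with PPAR-GAL4 chimeric receptor plus reporter. EC50 is the molar concentration giving 50% of maximal reporter activity; racemates tested as such.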
A general note: Reporter assays use an easily measured gene product as a stand-in for the process of interest.

The subject of assay [13] is Rattus norvegicus. As to the kind of experiment: Protection against nonalcoholic steatohepatitis progression in 4 weeks choline deficient high-fat diet fed methemoglobinemic Wistar rat assessed as prevention of liver fibrosis at 1 mg/kg/day, ip administered for 6 weeks by Masson Trichrome staining in presence of 40 mg/kg/day, ip of sodium nitrite. Type of assay: functional, organism-based. The method in brief:
as §1

pEC50: −log10 of the molar value. Active and inactive are the calls of the source. The rule behind the calls is not given here. Where only a bound is given, the exact number is not on record here.

By pEC50 is commonly meant the EC50 on a negative log10 scale, so that one unit is a factor of ten. Read a low pEC50 as a large EC50. For `CC[C@@H](Cc1ccc(OC)c(CNC(=O)c2ccc(Oc3ccc(F)cc3)cc2)c1)C(=O)O`, in assay [1], the Ratio EC50 is 25. Besides, the pEC50 is 6.04 in assay [2], 6.52 in assay [11] and 8.30 in assay [12]. The result in the assay on Rattus norvegicus [3] was inactive. Further, the outcome in the assay with Rattus norvegicus [4], in the assay on Rattus norvegicus [5], in the assay with Rattus norvegicus [6], with Rattus norvegicus [7], with Rattus norvegicus [8] and in the assay on Rattus norvegicus [9] was Active. Further, the result in the assay with Rattus norvegicus [10] and in the assay on Rattus norvegicus [13] was Active.
On to `CC[C@@H](Cc1ccc(OC)c(CNC(=O)c2ccc(Oc3ccc(Cl)cc3)cc2)c1)C(=O)O`, for which the results for the pEC50 in assay [2], in [11] and in assay [12] were 6.08, 6.24 and 7.82, respectively.
The matching figures for `CC[C@@H](Cc1ccc(OC)c(CNC(=O)c2ccc(Oc3ccc(Br)cc3)cc2)c1)C(=O)O`: 6.00, 6.10 and 7.54.
On to `CCC(Cc1ccc(OC)c(CNC(=O)c2ccc(Oc3ccccc3)cc2)c1)C(=O)O` (racemic), for which the pEC50 is 6.09 in assay [2], 6.92 in assay [11] and 8.06 in [12].
With `CCC(Cc1ccc(OC)c(CNC(=O)c2ccc(OC(F)(F)F)cc2)c1)C(=O)O` (racemic), the pEC50 in [2] is 5.36; in [11], 6.96; in [12] it was 7.92.
The matching figures for `CCC(Cc1ccc(OC)c(CNC(=O)c2cccc(Oc3ccccc3)c2)c1)C(=O)O` (racemic): 5.34, 5.32 and 7.39.
Consider `CCC(Cc1ccc(OC)c(CNC(=O)c2ccccc2Oc2ccccc2)c1)C(=O)O` (racemic), for which the pEC50 in assay [2] was < 5.00; in [11], < 5.00; in assay [12], 5.44.
For the compound `CCC(Cc1ccc(OC)c(CNC(=O)c2cccc(-c3ccccc3)c2)c1)C(=O)O` (racemic), the pEC50 is 6.15 in assay [2], 5.39 in assay [11] and 7.13 in assay [12].
The matching figures for `CCC(Cc1ccc(OC)c(CNC(=O)c2ccccc2-c2ccccc2)c1)C(=O)O` (racemic): < 5.00, < 5.00 and 5.44.
The matching figures for `CCC(Cc1ccc(OC)c(CNC(=O)c2ccc(OCc3ccccc3)cc2)c1)C(=O)O` (racemic): 6.34, 5.85 and 7.28.
On to `CCC(Cc1ccc(OC)c(CNC(=O)c2ccc(OCCc3ccccc3)cc2)c1)C(=O)O` (racemic), for which the values for the pEC50 in assay [2], in assay [11] and in [12] were 6.11, 5.85 and 7.22, respectively.
As to `CCC(Cc1ccc(OC)c(CNC(=O)c2ccc(C)cc2)c1)C(=O)O` (racemic), the figures for the pEC50 in [2] and in [11] were 5.02 and 6.44, respectively.
`CCC(Cc1ccc(OC)c(CNC(=O)c2ccccc2)c1)C(=O)O` (racemic): in assay [2], the pEC50 was < 5.00.
In the case of `CCC(Cc1ccc(OC)c(CNC(=O)c2ccc(-c3ccccc3)cc2)c1)C(=O)O` (racemic), the pEC50 in assay [2] is 6.47; in assay [12] it was 8.12.

Source of the values: ChEMBL document CHEMBL1777707, “Structure-based design, synthesis, and nonalcoholic steatohepatitis (NASH)-preventive effect of phenylpropanoic acid peroxisome proliferator-activated receptor (PPAR) α-selective agonists” (Bioorg Med Chem, 2011).
